Data set [1] addresses Heat shock protein beta-1 (Homo sapiens) (UniProt P04792). In words: Inhibition of HSP27 in human U87 cells assessed as reduction in AR expression level at 50 to 100 nM by Western blot analysis. As to conditions: dose 50-100 nM. It is filed as cell-based. The method in brief: (§1)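 Cells were treated in six-well plates (with or without MG132 where stated), then lysed in RIPA with protease inhibitors. 50 μg protein was run on 10% SDS-PAGE and transferred to PVDF. Membranes were blocked in 5% milk/TBS-T, probed with AR or AR-V7 antibodies overnight at 4 °C, and detected by chemiluminescence. Densitometry was used; n = 3.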

For a further data set, the system named is U-87MG ATCC. In words: Downregulation of PSA mRNA expression in human U87 cells at 25 nM incubated for 12 hrs by qRT-PCR analysis. The data set is classed as functional, cell-based. The essentials:
(§2)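 T98G and U87 cells, 2 × 10^5 per well, adhered overnight and were treated at 25 nM for 12 h. RNA was extracted with RiboZol and DNase I-treated. AR, PSA and NKX3.1 were measured by real-time PCR, normalized to 18S by 2−ΔΔCt, three replicates per cDNA.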

In data set [2] the test system is U-87 MG. In words: Antitumor activity against human U87 cells xenografted in nude mouse assessed as reduction in tumor weight at 20 mg/kg, ip administered thrice weekly for 14 days by vernier caliper method. It is filed as functional, organism-based. As to conditions: U-87MG ATCC, time 14.0 day. The essentials: (§3)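 Male NCRNU nude mice, 5–6 weeks, 5 × 10^6 U87 cells in PBS injected subcutaneously into left and right flank (n = 4 mice, 8 tumors per group). Dosing began near 50 mm3: 20 mg/kg in PBS IP or oral, three times weekly for 14 days, vehicle DMSO. Calipers three times weekly, V = 2/3·d1·d2²; tumors weighed after CO2 euthanasia.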

Data set [3] concerns U-87 MG. Put plainly: Antitumor activity against human U87 cells xenografted in nude mouse assessed as reduction in tumor size at 20 mg/kg, po administered thrice weekly for 14 days by vernier caliper method. The data set is classed as functional, organism-based. As to conditions: U-87MG ATCC, time 14.0 day. The essentials:
as §3

The target of data set [4] is Heat shock protein beta-1 (Homo sapiens) (UniProt P04792). In words: Inhibition of HSP27 (unknown origin) chaperone activity assessed as increase in DTT-induced insulin aggregation at 10 uM incubated for 5 mins in presence of alpha-crystallin followed by addition of DTT and measured for 2 hrs for every 3 mins by microplate reader analysis. The settings on record: time 125.0 min. The essentials: (§4)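 Insulin aggregation assay in PBS at 10 μM, 0.1% DMSO. Insulin stock 1 mg/mL with or without α-crystallin stock 5 mg/mL was preincubated 5 min at 37 °C. Aggregation was started with DTT (1 M stock). A400 was read every 3 min for 2 h; three independent experiments, each in triplicate.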
Sequence of Heat shock protein beta-1 (Homo sapiens) (P04792 whole entry): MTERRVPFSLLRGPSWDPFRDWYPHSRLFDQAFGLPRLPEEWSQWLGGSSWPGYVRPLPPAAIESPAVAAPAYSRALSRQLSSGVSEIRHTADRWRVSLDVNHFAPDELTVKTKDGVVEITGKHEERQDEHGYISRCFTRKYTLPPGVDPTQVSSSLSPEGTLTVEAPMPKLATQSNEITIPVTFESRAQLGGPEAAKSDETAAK

The target is the same in data set [5]. Put plainly: Inhibition of HSP27 (unknown origin) chaperone activity assessed as increase in DTT-induced insulin aggregation at 10 uM incubated for 5 mins in absence of alpha-crystallin followed by addition of DTT and measured for 2 hrs for every 3 mins by microplate reader analysis. As to conditions: time 125.0 min. The essentials: as §4
The next data set has as its system A 172. In words: Antiproliferative activity against human A 172 cells assessed as reduction in cell viability incubated for 48 hrs by MTT assay. The data set is classed as functional, cell-based. As to conditions: A 172, 48 h. The method in brief: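 MTT assay; 3000 cells/well in RPMI 1640 or DMEM with 10% FBS, seeded 24 h, then exposed 48 h to a range of concentrations in DMSO (final ≤0.1%); vehicle controls. MTT 1 mg/mL for 2 h at 37 °C, dye dissolved in DMSO, absorbance 570 nm; eight replicates; IC50 by nonlinear regression.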

Data set [6] in a line: Toxicity in NCR nude mouse xenografted with human U87 cells assessed as change in body weight at 20 mg/kg, ip administered thrice weekly for 14 days. The data set is classed as organism-based. The settings on record: in vivo, 336 h, time 14 day. The method in brief: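 Male NCRNU nude mice, 5–6 weeks old, were given 5 × 10^6 U87 cells in 100 μL sterile PBS, injected subcutaneously into the left and right flanks. Dosing was 20 mg/kg in PBS, three times weekly for 14 days, with a DMSO vehicle group. Body weight was recorded three times weekly. Results are mean ± SD, n = 4 mice per group.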

Data set [7] concerns the target T1, Androgen receptor (Homo sapiens) (UniProt P10275).
T1 sequence (whole entry): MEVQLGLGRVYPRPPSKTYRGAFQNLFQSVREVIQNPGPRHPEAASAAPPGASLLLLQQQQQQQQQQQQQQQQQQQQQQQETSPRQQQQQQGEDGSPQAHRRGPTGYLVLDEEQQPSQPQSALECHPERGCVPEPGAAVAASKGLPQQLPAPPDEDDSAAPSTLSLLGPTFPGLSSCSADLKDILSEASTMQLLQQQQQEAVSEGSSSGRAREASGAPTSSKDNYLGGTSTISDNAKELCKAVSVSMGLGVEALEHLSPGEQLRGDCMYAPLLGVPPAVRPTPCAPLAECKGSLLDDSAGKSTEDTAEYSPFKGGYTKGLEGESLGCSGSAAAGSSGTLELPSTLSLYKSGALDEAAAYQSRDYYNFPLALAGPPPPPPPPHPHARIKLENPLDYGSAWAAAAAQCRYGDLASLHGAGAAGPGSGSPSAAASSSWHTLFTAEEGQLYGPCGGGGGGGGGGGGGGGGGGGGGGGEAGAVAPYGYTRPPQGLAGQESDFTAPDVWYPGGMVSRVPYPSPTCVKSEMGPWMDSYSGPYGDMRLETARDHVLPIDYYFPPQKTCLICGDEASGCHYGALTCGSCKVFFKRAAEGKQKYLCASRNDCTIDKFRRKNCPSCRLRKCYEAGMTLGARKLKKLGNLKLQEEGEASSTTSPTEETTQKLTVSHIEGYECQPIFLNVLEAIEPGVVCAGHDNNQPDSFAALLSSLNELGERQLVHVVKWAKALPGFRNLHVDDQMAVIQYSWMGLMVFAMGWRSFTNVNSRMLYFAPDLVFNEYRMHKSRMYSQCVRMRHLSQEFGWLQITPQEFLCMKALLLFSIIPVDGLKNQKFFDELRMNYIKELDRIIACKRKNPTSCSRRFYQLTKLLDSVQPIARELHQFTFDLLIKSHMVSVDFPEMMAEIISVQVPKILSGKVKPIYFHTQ
Put plainly: Inhibition of AR transcriptional activity in human T98G cells assessed as reduction in AR mRNA expression at 25 nM incubated for 12 hrs by qRT-PCR analysis. The data set is classed as cell-based. The essentials:
as §2

The test system of the next data set is T98G. In words: Downregulation of NKX3.1 mRNA expression in human T98G cells at 25 nM incubated for 12 hrs by qRT-PCR analysis. The data set is classed as functional, cell-based. The essentials: as §2
The target of data set [8] is Heat shock protein beta-1 (Homo sapiens) (UniProt P04792). Put plainly: Inhibition of HSP27 in human T98G cells assessed as reduction in AR-V7 expression level at 50 to 100 nM in presence of MG132 by Western blot analysis. The settings on record: dose 50-100 nM. The data set is classed as cell-based. The method in brief:
as §1

A further data set is filed under the species Bos taurus. Put plainly: Inhibition of bovine brain tubulin polymerization measured every 1 min for 45 mins in presence of GTP by microplate reader analysis. As to conditions: dose 1-1000 nM. The essentials: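 MAP-rich bovine brain tubulin, 2 mg/mL, in 80 mM PIPES pH 6.9, 2 mM MgCl2, 0.5 mM EGTA, 5% glycerol with a range of concentrations in DMSO at 37 °C. Polymerization was started with GTP (100 mM stock, 1 μL). A340 was read each minute for 45 min; three independent experiments, analysed at end reading.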

Data set [9] addresses Heat shock protein beta-1 (Homo sapiens) (UniProt P04792). Put plainly: Inhibition of HSP27 in human T98G cells assessed as reduction in AR-V7 expression by Western blot analysis. It is filed as cell-based. The settings on record: dose 25-100 nM. The essentials: as §1

Molecules are shown by their SMILES. The source made the active and inactive calls. No cut-off for these calls is given here.

The record followed here is ChEMBL document CHEMBL4706680, “Small-Molecule HSP27 Inhibitor Abolishes Androgen Receptors in Glioblastoma” (J Med Chem, 2021).

Regarding `COc1ccc(C(=O)Nc2ccc(NS(C)(=O)=O)c(OCc3cc(OC)ccc3OC)c2)cc1`, the inhibition result (in [1]; in the data set on U-87MG ATCC; in [4]; in data set [7]; in the data set on T98G) was “Active” throughout. Also, the result with U-87 MG [2] and in the data set on U-87 MG [3] was Active. Also, the inhibition entry in data set [5] and in [8] was “inactive” throughout. Further, in the data set with A 172, the IC50 amounted to 6.24 nM. Also, the Activity result in data set [6] was “Non-Toxic”. In addition, the inhibition entry (in the data set filed under Bos taurus; in data set [9]) was “Dose-dependent effect” each time.
